According to ChEMBL document CHEMBL1155297, “Synthesis, antimicrobial and antioxidant activities of substituted pyrazoles, isoxazoles, pyrimidine and thioxopyrimidine derivatives” (2009):

Tests used:
Type in all cases: functional
Staphylococcus aureus [1] = test: Antibacterial activity against Staphylococcus aureus NCIM 5021 at 100 ug/disk after 24 hrs by agar disk diffusion method; conditions: NCIM 5021, 24 h, read-out: IZ
How it was run: (§1)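 Agar disc diffusion on nutrient agar plates pre-inoculated with each bacterium. Sterile 6 mm filter-paper discs were moistened with compound in DMSO at the stated per-disc amount. Plates were incubated at 37 °C, and the growth-inhibition zone diameter was read after 24 h. Each determination was run in triplicate, and the mean of three independent readings is reported.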

Bacillus subtilis [2] = test: Antibacterial activity against Bacillus subtilis NCIM 2063 at 100 ug/disk after 24 hrs by agar disk diffusion method; conditions: NCIM 2063, 24 h, read-out: IZ; how it was run: as §1
Curvularia lunata [3] = test: Antifungal activity against Curvularia lunata NCIM 716 at 200 ug/disk after 48 hrs by agar disk diffusion method; conditions: NCIM 716, 48 h, read-out: IZ
How it was run: (§2)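 Fungal disc diffusion on nutrient agar plates pre-inoculated with each fungus. 6 mm sterile paper discs carried the compound in DMSO at the stated amount per disc. Plates were held at 37 °C, and inhibition-zone diameter was measured after 48 h. Values are the mean of three independent triplicate readings.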

Fusarium solani [4] = test: Antifungal activity against Fusarium solani NCIM 1330 at 200 ug/disk after 48 hrs by agar disk diffusion method; conditions: NCIM 1330, 48 h, read-out: IZ; how it was run: as §2
Klebsiella pneumoniae [5] = test: Antibacterial activity against Klebsiella pneumoniae NCIM 2957 at 200 ug/disk after 24 hrs by agar disk diffusion method; conditions: NCIM 2957, 24 h, read-out: IZ; how it was run: as §1
[6] = Antioxidant activity assessed as nitric oxide production at 100 uM after 120 mins by Griess reagent method
How it was run: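 Nitric oxide assay with Griess read-out. At intervals, 0.5 ml of incubation solution was mixed with 0.5 ml Griess reagent (1% sulfanilamide, 0.1% N-naphthylethylenediamine dihydrochloride, 2% o-phosphoric acid in water). The control received an equal amount of solvent and was handled identically.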

Proteus vulgaris [7] = test: Antibacterial activity against Proteus vulgaris NCIM 2027 at 100 ug/disk after 24 hrs by agar disk diffusion method; conditions: NCIM 2027, 24 h, read-out: IZ; how it was run: as §1
Aspergillus niger [8] = test: Antifungal activity against Aspergillus niger NCIM 596 at 100 ug/disk after 48 hrs by agar disk diffusion method; conditions: NCIM 596, 48 h, read-out: IZ; how it was run: as §2
Aspergillus niger [9] = test: Antifungal activity against Aspergillus niger NCIM 596 at 200 ug/disk after 48 hrs by agar disk diffusion method; conditions: NCIM 596, 48 h, read-out: IZ; how it was run: as §2
Proteus vulgaris [10] = test: Antibacterial activity against Proteus vulgaris NCIM 2027 at 200 ug/disk after 24 hrs by agar disk diffusion method; conditions: NCIM 2027, 24 h, read-out: IZ; how it was run: as §1
Staphylococcus aureus [11] = test: Antibacterial activity against Staphylococcus aureus NCIM 5021 at 200 ug/disk after 24 hrs by agar disk diffusion method; conditions: NCIM 5021, 24 h, read-out: IZ; how it was run: as §1
Fusarium solani [12] = test: Antifungal activity against Fusarium solani NCIM 1330 at 100 ug/disk after 48 hrs by agar disk diffusion method; conditions: NCIM 1330, 48 h, read-out: IZ; how it was run: as §2
Bacillus subtilis [13] = test: Antibacterial activity against Bacillus subtilis NCIM 2063 at 200 ug/disk after 24 hrs by agar disk diffusion method; conditions: NCIM 2063, 24 h, read-out: IZ; how it was run: as §1
Curvularia lunata [14] = test: Antifungal activity against Curvularia lunata NCIM 716 at 100 ug/disk after 48 hrs by agar disk diffusion method; conditions: NCIM 716, 48 h, read-out: IZ; how it was run: as §2
[15] = system: Radical scavenging activity; test: Antioxidant activity assessed as DPPH free radical scavenging activity at 100 uM after 20 mins
How it was run: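 DPPH scavenging: compound solutions were added to DPPH in dioxane/ethanol and kept at ambient temperature for 20 min. Absorbance was read at 517 nm. The test–control difference was expressed as percent DPPH radical scavenging.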

Klebsiella pneumoniae [16] = test: Antibacterial activity against Klebsiella pneumoniae NCIM 2957 at 100 ug/disk after 24 hrs by agar disk diffusion method; conditions: NCIM 2957, 24 h, read-out: IZ; how it was run: as §1

Q: Which zone of inhibition at 100 µg/disc (Staphylococcus aureus [1]) does the source give for `NC1=NC(=S)N=C(N)C1C(CC(=O)c1ccccc1)C(=O)c1ccccc1` (stereo unspecified) here?
A: 22 mm

Q: And the zone of inhibition at 100 µg/disc (Bacillus subtilis [2])?
A: 23 mm

Q: What about the zone of inhibition at 200 µg/disc (Curvularia lunata [3]) of the same compound?
A: 22 mm

Q: And the zone of inhibition at 200 µg/disc (Fusarium solani [4])?
A: 20 mm

Q: And the zone of inhibition at 200 µg/disc (Klebsiella pneumoniae [5])?
A: 21 mm

Q: What about the inhibition [6] of the same compound?
A: 35.7%

Q: What about the zone of inhibition at 100 µg/disc (Proteus vulgaris [7]) of the same compound?
A: 17 mm

Q: What about the zone of inhibition at 100 µg/disc (Aspergillus niger [8]) of the same compound?
A: 14 mm

Q: What about the zone of inhibition at 200 µg/disc (Aspergillus niger [9]) of the same compound?
A: 19 mm

Q: And the zone of inhibition at 200 µg/disc (Proteus vulgaris [10])?
A: 19 mm

Q: What about the zone of inhibition at 200 µg/disc (Staphylococcus aureus [11]) of the same compound?
A: 24 mm

Q: And the zone of inhibition at 100 µg/disc (Fusarium solani [12])?
A: 16 mm

Q: What about the zone of inhibition at 200 µg/disc (Bacillus subtilis [13]) of the same compound?
A: 24 mm

Q: And the zone of inhibition at 100 µg/disc (Curvularia lunata [14])?
A: 19 mm

Q: And the inhibition [15]?
A: 37.8%

Q: What about the zone of inhibition at 100 µg/disc (Klebsiella pneumoniae [16]) of the same compound?
A: 19 mm

Q: With `CN1C(=N)C(C(CC(=O)c2ccc(Cl)cc2)C(=O)c2ccc(Cl)cc2)C(=N)N(C)C1=O` (stereo unspecified) as the compound, how does the zone of inhibition at 100 µg/disc (Staphylococcus aureus [1]) read?
A: 12 mm

Q: And the zone of inhibition at 100 µg/disc (Bacillus subtilis [2])?
A: 11 mm

Q: And the zone of inhibition at 200 µg/disc (Curvularia lunata [3])?
A: 15 mm

Q: And the zone of inhibition at 200 µg/disc (Fusarium solani [4])?
A: 16 mm

Q: And the zone of inhibition at 200 µg/disc (Klebsiella pneumoniae [5])?
A: 10 mm

Q: And the inhibition [6]?
A: 28.2%

Q: And the zone of inhibition at 100 µg/disc (Proteus vulgaris [7])?
A: 9 mm

Q: And the zone of inhibition at 100 µg/disc (Aspergillus niger [8])?
A: 11 mm

Q: What about the zone of inhibition at 200 µg/disc (Aspergillus niger [9]) of the same compound?
A: 13 mm

Q: What about the zone of inhibition at 200 µg/disc (Proteus vulgaris [10]) of the same compound?
A: 11 mm

Q: And the zone of inhibition at 200 µg/disc (Staphylococcus aureus [11])?
A: 14 mm

Q: And the zone of inhibition at 100 µg/disc (Fusarium solani [12])?
A: 14 mm

Q: And the zone of inhibition at 200 µg/disc (Bacillus subtilis [13])?
A: 13 mm

Q: What about the zone of inhibition at 100 µg/disc (Curvularia lunata [14]) of the same compound?
A: 13 mm

Q: What about the inhibition [15] of the same compound?
A: 29.9%

Q: And the zone of inhibition at 100 µg/disc (Klebsiella pneumoniae [16])?
A: 9 mm

Q: With `NC1=NN=C(N)C1C(CS(=O)(=O)c1ccccc1)S(=O)(=O)c1ccccc1` (stereo unspecified) as the compound, how does the zone of inhibition at 100 µg/disc (Staphylococcus aureus [1]) read?
A: 30 mm

Q: And the zone of inhibition at 100 µg/disc (Bacillus subtilis [2])?
A: 31 mm

Q: What about the zone of inhibition at 200 µg/disc (Curvularia lunata [3]) of the same compound?
A: 36 mm

Q: And the zone of inhibition at 200 µg/disc (Fusarium solani [4])?
A: 37 mm

Q: And the zone of inhibition at 200 µg/disc (Klebsiella pneumoniae [5])?
A: 30 mm

Q: What about the inhibition [6] of the same compound?
A: 60%

Q: What about the zone of inhibition at 100 µg/disc (Proteus vulgaris [7]) of the same compound?
A: 24 mm

Q: And the zone of inhibition at 100 µg/disc (Aspergillus niger [8])?
A: 31 mm

Q: What about the zone of inhibition at 200 µg/disc (Aspergillus niger [9]) of the same compound?
A: 34 mm

Q: And the zone of inhibition at 200 µg/disc (Proteus vulgaris [10])?
A: 25 mm

Q: And the zone of inhibition at 200 µg/disc (Staphylococcus aureus [11])?
A: 32 mm

Q: And the zone of inhibition at 100 µg/disc (Fusarium solani [12])?
A: 34 mm

Q: What about the zone of inhibition at 200 µg/disc (Bacillus subtilis [13]) of the same compound?
A: 33 mm

Q: What about the zone of inhibition at 100 µg/disc (Curvularia lunata [14]) of the same compound?
A: 33 mm

Q: And the inhibition [15]?
A: 58.5%

Q: And the zone of inhibition at 100 µg/disc (Klebsiella pneumoniae [16])?
A: 28 mm

Q: What does the source list for `Cc1ccc(C(=O)CC(C(=O)c2ccc(C)cc2)C2C(=N)N(C)C(=O)N(C)C2=N)cc1` (stereo unspecified)?
A: zone of inhibition at 100 µg/disc (Staphylococcus aureus [1]): 10 mm; zone of inhibition at 100 µg/disc (Bacillus subtilis [2]): 9 mm; zone of inhibition at 200 µg/disc (Curvularia lunata [3]): 16 mm; zone of inhibition at 200 µg/disc (Fusarium solani [4]): 15 mm; zone of inhibition at 200 µg/disc (Klebsiella pneumoniae [5]): 8 mm; inhibition [6]: 20.3%; zone of inhibition at 100 µg/disc (Proteus vulgaris [7]): 7 mm; zone of inhibition at 100 µg/disc (Aspergillus niger [8]): 10 mm; zone of inhibition at 200 µg/disc (Aspergillus niger [9]): 12 mm; zone of inhibition at 200 µg/disc (Proteus vulgaris [10]): 9 mm; zone of inhibition at 200 µg/disc (Staphylococcus aureus [11]): 12 mm; zone of inhibition at 100 µg/disc (Fusarium solani [12]): 12 mm; zone of inhibition at 200 µg/disc (Bacillus subtilis [13]): 10 mm; zone of inhibition at 100 µg/disc (Curvularia lunata [14]): 14 mm; inhibition [15]: 21.7%; zone of inhibition at 100 µg/disc (Klebsiella pneumoniae [16]): 7 mm

Q: For `NC1=NN=C(N)C1C(CC(=O)c1ccccc1)C(=O)c1ccccc1` (stereo unspecified), which zone of inhibition at 100 µg/disc (Staphylococcus aureus [1]) is on record?
A: 27 mm

Q: What about the zone of inhibition at 100 µg/disc (Bacillus subtilis [2]) of the same compound?
A: 29 mm

Q: And the zone of inhibition at 200 µg/disc (Curvularia lunata [3])?
A: 32 mm

Q: What about the zone of inhibition at 200 µg/disc (Fusarium solani [4]) of the same compound?
A: 33 mm

Q: And the zone of inhibition at 200 µg/disc (Klebsiella pneumoniae [5])?
A: 29 mm

Q: What about the inhibition [6] of the same compound?
A: 71.7%

Q: And the zone of inhibition at 100 µg/disc (Proteus vulgaris [7])?
A: 23 mm

Q: What about the zone of inhibition at 100 µg/disc (Aspergillus niger [8]) of the same compound?
A: 29 mm

Q: What about the zone of inhibition at 200 µg/disc (Aspergillus niger [9]) of the same compound?
A: 30 mm

Q: And the zone of inhibition at 200 µg/disc (Proteus vulgaris [10])?
A: 26 mm

Q: What about the zone of inhibition at 200 µg/disc (Staphylococcus aureus [11]) of the same compound?
A: 30 mm

Q: What about the zone of inhibition at 100 µg/disc (Fusarium solani [12]) of the same compound?
A: 31 mm

Q: And the zone of inhibition at 200 µg/disc (Bacillus subtilis [13])?
A: 31 mm

Q: And the zone of inhibition at 100 µg/disc (Curvularia lunata [14])?
A: 30 mm

Q: What about the inhibition [15] of the same compound?
A: 73.7%

Q: And the zone of inhibition at 100 µg/disc (Klebsiella pneumoniae [16])?
A: 27 mm

Q: For `NC1=NC(=S)N=C(N)C1C(CS(=O)(=O)c1ccc(Cl)cc1)S(=O)(=O)c1ccc(Cl)cc1` (stereo unspecified), which zone of inhibition at 100 µg/disc (Staphylococcus aureus [1]) is on record?
A: 25 mm

Q: And the zone of inhibition at 100 µg/disc (Bacillus subtilis [2])?
A: 23 mm

Q: What about the zone of inhibition at 200 µg/disc (Curvularia lunata [3]) of the same compound?
A: 28 mm

Q: What about the zone of inhibition at 200 µg/disc (Fusarium solani [4]) of the same compound?
A: 25 mm

Q: What about the zone of inhibition at 200 µg/disc (Klebsiella pneumoniae [5]) of the same compound?
A: 22 mm

Q: And the inhibition [6]?
A: 48.5%

Q: And the zone of inhibition at 100 µg/disc (Proteus vulgaris [7])?
A: 21 mm

Q: What about the zone of inhibition at 100 µg/disc (Aspergillus niger [8]) of the same compound?
A: 20 mm

Q: And the zone of inhibition at 200 µg/disc (Aspergillus niger [9])?
A: 23 mm

Q: And the zone of inhibition at 200 µg/disc (Proteus vulgaris [10])?
A: 23 mm

Q: And the zone of inhibition at 200 µg/disc (Staphylococcus aureus [11])?
A: 27 mm

Q: And the zone of inhibition at 100 µg/disc (Fusarium solani [12])?
A: 22 mm

Q: What about the zone of inhibition at 200 µg/disc (Bacillus subtilis [13]) of the same compound?
A: 25 mm

Q: What about the zone of inhibition at 100 µg/disc (Curvularia lunata [14]) of the same compound?
A: 25 mm

Q: And the inhibition [15]?
A: 47.9%

Q: And the zone of inhibition at 100 µg/disc (Klebsiella pneumoniae [16])?
A: 20 mm
